Active and inactive are the calls of the source. The rule behind the calls is not given here. *1 amine or outer side, *2 acyl side, *3 side chain or, on linkers, in order; H or OH if unused. Where a SMILES comes first, the peptide text is derived from it. Bridges are numbered along the chain shown (N, C = ends). Roman numbers before positions name the chains, in order. [ ]: non-standard residue; d: D form. Actinocin(1to9) = Cc1c2oc3c(C)ccc(C(=O)[*:2])c3nc-2c(C(=O)[*:1])c(N)c1=O; NMeV = CN[C@H](C(=O)O)C(C)C; Sar = CNCC(=O)O

For 15 molecules, IC50, Activity and Ratio results are on record in ChEMBL document CHEMBL1149875, “DNA threading bis(9-aminoacridine-4-carboxamides): effects of piperidine sidechains on DNA binding, cytotoxicity and cell cycle arrest” (Bioorg Med Chem, 2008).

For assay [1], the system named is CCRF-CEM. Kind of assay: Cytotoxicity against human CCRF-CEM cells after 72 hrs. In kind it is functional, cell-based. The gist of the method: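 CCRF-CEM human leukaemia cells exposed to agents for 72 h at 37 °C in RPMI 1640 with 10% foetal bovine serum. Cells counted with a Coulter Counter, duplicates per concentration, experiment repeated ≥3 times; IC50 from curve fitting.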

Assay [2] relates to CCRF-CEM. Kind of assay: Cell cycle arrest in human CCRF-CEM cells assessed as accumulation at G2/M phase at 5 times IC50 after 24 hrs by flow cytometry. In kind it is functional. The gist of the method: (§1)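 CCRF-CEM cells seeded at 1 × 10^5 per ml in flasks and grown 24 h. Drug then added at 1×, 2×, 5× or 10× the measured 72 h IC50 and cells incubated a further 24 h; untreated controls. Cells washed in PBS, fixed in ice-cold ethanol, stained with propidium iodide and analysed by flow cytometry for % cells at G2/M.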

Assay [3] relates to CCRF-CEM. In words: Cell cycle arrest in human CCRF-CEM cells assessed as accumulation at G2/M phase at 10 times IC50 after 24 hrs by flow cytometry. Type of assay: functional. The gist of the method:
as §1

The subject of assay [4] is Escherichia coli. Kind of assay: Binding affinity to Escherichia coli pBR322 DNA assessed as equivalence binding ratio by agarose gel electrophoresis. The gist of the method:
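Supercoiled pBR322 closed circular DNA (150 ng, 23.6 µM bp) mixed with dimer in tris acetate buffer pH 7.5, 40 mM for Pip dimers and 10 mM for NMP dimers; 1 h dark incubation at room temperature; 0.8% agarose gel, 74 V (5 V/cm), 1 h 15 min. Equivalence ratio in base-pair units, taken where supercoiling is removed and closed and nicked circles co-migrate; ≥3 titrations.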

For assay [5], the system named is CCRF-CEM. In words: Cell cycle arrest in human CCRF-CEM cells assessed as accumulation at G2/M phase at 1 time IC50 after 24 hrs by flow cytometry. Type of assay: functional. The gist of the method: as §1
In assay [6] the test system is CCRF-CEM. In words: Cell cycle arrest in human CCRF-CEM cells assessed as accumulation at G2/M phase after 24 hrs by flow cytometry. In kind it is functional, cell-based. The gist of the method:
as §1

The molecule `CN1CCC(NC(=O)c2cccc3c(NCCN4CCN(CCNc5c6ccccc6nc6c(C(=O)NC7CCN(C)CC7)cccc56)CC4)c4ccccc4nc23)CC1` came in with an IC50 in assay [1] of 800 nM. Also, the Activity in assay [2] worked out at 52%.

Take `CN1CCC(NC(=O)c2cccc3c(NCCCNCCCNc4c5ccccc5nc5c(C(=O)NC6CCN(C)CC6)cccc45)c4ccccc4nc23)CC1`: the IC50 in assay [1] came out at 680 nM. For the same molecule, the Activity in assay [3] is recorded as 50%. In addition, the Ratio in assay [4] worked out at 0.24.

With `CN(C)CCNC(=O)c1cccc2c(N)c3ccccc3nc12`, the IC50 in assay [1] was found to be 120 nM. Besides, the Activity in assay [3] was found to be 61%.

`CN1CCC(NC(=O)c2cccc3c(NCCCCCCNc4c5ccccc5nc5c(C(=O)NC6CCN(C)CC6)cccc45)c4ccccc4nc23)CC1` came in with an IC50 in assay [1] of 210 nM. Further, the Ratio in assay [4] turned out to be 0.25.

`COc1cc(NS(C)(=O)=O)ccc1Nc1c2ccccc2nc2ccccc12` [AMSACRINE] returned an IC50 in assay [1] of 130 nM. In assay [5], the Activity came out at 68%.

For the molecule `CN1CCC(NC(=O)c2cccc3c(NCCNCCNCCNc4c5ccccc5nc5c(C(=O)NC6CCN(C)CC6)cccc45)c4ccccc4nc23)CC1`, half-maximal inhibition in assay [1] (IC50) was put at 1100 nM. Besides, the Activity in assay [3] was determined as 40%. For the same molecule, the Ratio in assay [4] stood at 0.11.

Regarding `CN1CCC(NC(=O)c2cccc3c(NCCCCCCCCNc4c5ccccc5nc5c(C(=O)NC6CCN(C)CC6)cccc45)c4ccccc4nc23)CC1`, the IC50 in assay [1] came to 130 nM. In addition, the Activity in assay [3] turned out to be 43%. Besides, the Ratio in assay [4] came out at 0.175.

Regarding `O=C(NCCN1CCCCC1)c1cccc2c(NCCN3CCN(CCNc4c5ccccc5nc5c(C(=O)NCCN6CCCCC6)cccc45)CC3)c3ccccc3nc12`, in assay [1], the IC50 stood at 130 nM. Further, in assay [6], the result was inactive. The Ratio in assay [4] is 0.13.

`O=C(NCCN1CCCCC1)c1cccc2c(NCCCCCCNc3c4ccccc4nc4c(C(=O)NCCN5CCCCC5)cccc34)c3ccccc3nc12` had an IC50 in assay [1] of 200 nM. The result in assay [6] was inactive. Also, the Ratio in assay [4] is 0.14.

On to `O=C(NCCN1CCCCC1)c1cccc2c(NCCNCCNCCNc3c4ccccc4nc4c(C(=O)NCCN5CCCCC5)cccc34)c3ccccc3nc12`, for which, in assay [1], inhibition was half-maximal at 270 nM (IC50). In assay [6], the outcome was inactive. For the same molecule, in assay [4], the Ratio was 0.16.

In assay [1], `CN1CCC(NC(=O)c2cccc3c(NCCCCNCCCNc4c5ccccc5nc5c(C(=O)NC6CCN(C)CC6)cccc45)c4ccccc4nc23)CC1` returned an IC50 of 340 nM. Moreover, the Ratio in assay [4] worked out at 0.21.

The molecule `O=C(NCCN1CCCCC1)c1cccc2c(NCCCCCCCCNc3c4ccccc4nc4c(C(=O)NCCN5CCCCC5)cccc34)c3ccccc3nc12` had an IC50 in assay [1] of 99 nM. In addition, the outcome in assay [6] was inactive. The Ratio in assay [4] turned out to be 0.16.

In assay [1], `O=C(NCCN1CCCCC1)c1cccc2c(NCCCCNCCCNc3c4ccccc4nc4c(C(=O)NCCN5CCCCC5)cccc34)c3ccccc3nc12` showed an IC50 of 230 nM. The result in assay [6] was inactive. Also, the Ratio in assay [4] came to 0.135.

In assay [1], `Cc1c2oc3c(C)ccc(C(=O)N[C@@H]4C(=O)N[C@H](C(C)C)C(=O)N5CCC[C@H]5C(=O)N(C)CC(=O)N(C)[C@@H](C(C)C)C(=O)O[C@@H]4C)c3nc-2c(C(=O)N[C@@H]2C(=O)N[C@H](C(C)C)C(=O)N3CCC[C@H]3C(=O)N(C)CC(=O)N(C)[C@@H](C(C)C)C(=O)O[C@@H]2C)c(N)c1=O` [DACTINOMYCIN] (I: T[dV]P[Sar][NMeV] / II: T[dV]P[Sar][NMeV]; ester I:1-I:C, II:1-II:C; linker I:N-II:N via Actinocin(1to9)) displayed an IC50 of 1.6 nM. The outcome in assay [6] was inactive.

In assay [1], `O=C(NCCN1CCCCC1)c1cccc2c(NCCCNCCCNc3c4ccccc4nc4c(C(=O)NCCN5CCCCC5)cccc34)c3ccccc3nc12` yielded an IC50 of 260 nM. The result in assay [6] was inactive. The Ratio in assay [4] worked out at 0.14.
